Experimental findings from ChEMBL document CHEMBL4390663, “Cationic biaryl 1,2,3-triazolyl peptidomimetic amphiphiles: synthesis, antibacterial evaluation and preliminary mechanism of action studies” (Eur J Med Chem, 2019) are described below.

Data set [1] deals with Staphylococcus aureus. Briefly: Antimicrobial activity against methicillin-resistant Staphylococcus aureus incubated for 24 hrs by broth microdilution method. Format: functional. Put shortly: (§1)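 Broth microdilution per CLSI aerobic guidance in Mueller Hinton broth, ambient air, 35 °C for 24 h. DMSO stocks were diluted in water, then serially diluted with double-strength broth inoculum added, for final 0.25–128 μg/mL. […] MIC was read visually as the lowest concentration inhibiting growth; the modal value of triplicates was recorded.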

For data set [2], the system named is Enterococcus faecalis. Kind of data set: Antimicrobial activity against vancomycin-resistant Enterococcus faecalis incubated for 24 hrs by broth microdilution method. Format: functional.
Data set [3] deals with Clostridioides difficile. Kind of data set: Antimicrobial activity against Clostridium difficile incubated for 24 hrs by broth microdilution method. The format is functional.
For data set [4], the system named is Acinetobacter baumannii. Briefly: Antimicrobial activity against Acinetobacter baumannii incubated for 24 hrs by broth microdilution method. The format is functional.
The nature of data set [5]: Haemolytic activity in sheep erythrocytes at 50 ug/ml incubated for 2 hrs under shaking condition relative to control. The following applies: read-out: Activity. The format is ADME, cell-based, Ovis aries, Erythrocyte. Put shortly: (§2)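 Compounds in PBS mixed with washed sheep erythrocytes (2% final) at 5 or 50 μg/mL, rocked 2 h at 37 °C, centrifuged; supernatant absorbance at 540 nm. PBS-only value subtracted, then expressed relative to water lysis (100%). Triplicate, means reported.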

Data set [6] concerns Clostridioides difficile. Kind of data set: Antibacterial activity against Clostridium difficile NSW132 RT027 incubated for 48 hrs by CLSI method. Format: functional. To be noted: NSW132 RT027, 48 h. Put shortly: (§3)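 Broth microdilution per CLSI anaerobe method in pre-reduced (2-4 h) Brucella broth with haemin and vitamin K, 35 °C anaerobically for 48 h. Compounds from 5 mg/mL DMSO stocks, twofold dilutions in water mixed with double-strength broth; final 0.25–128 μg/mL. […] Triplicate; modal MIC read visually as lowest concentration inhibiting growth.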

Data set [7] relates to Escherichia coli. Kind of data set: Antibacterial activity against Escherichia coli ATCC 25922 incubated for 18 hrs by CLSI method. The format is functional. To be noted: ATCC 25922, 18 h. Put shortly: (§4)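 Screen run by CO-ADD: mid-log cultures in cation-adjusted MHB, 5 × 10^5 CFU/mL, compounds at up to 32 μg/mL in 1:2 serial dilutions (8 steps), final DMSO ≤0.5%, duplicate. 37 °C for 18 h without shaking; OD600 read against media-only and untreated-bacteria references. MIC = lowest concentration giving ≥80% inhibition; colistin standard.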

The test system of the next data set is Klebsiella pneumoniae. Briefly: Antibacterial activity against Klebsiella pneumoniae 700603 incubated for 18 hrs by CLSI method. The format is functional. To be noted: Klebsiella pneumoniae, 700603, 18 h. In a few lines:
as §4

Data set [8] deals with Clostridioides difficile. Kind of data set: Antibacterial activity against Clostridium difficile ATCC 700057 incubated for 48 hrs by CLSI method. Format: functional. The following applies: ATCC 700057, 48 h. Put shortly: as §3
The test system of another data set is Pseudomonas aeruginosa. Briefly: Antimicrobial activity against Pseudomonas aeruginosa ATCC 27853 incubated for 18 hrs by CLSI method. Format: functional. The following applies: ATCC 27853, 18 h. In a few lines: as §4
The subject of data set [9] is Staphylococcus aureus. Kind of data set: Antimicrobial activity against Staphylococcus aureus ATCC 43300 incubated for 18 hrs by CLSI method. The format is functional. The following applies: ATCC 43300, 18 h.
For data set [10], the system named is Streptococcus pneumoniae. Kind of data set: Antibacterial activity against Streptococcus pneumoniae ATCC 49619 incubated for 24 hrs by CLSI method. The format is functional. To be noted: ATCC 49619, 24 h. In a few lines: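 CLSI broth microdilution in MHB with 2.5% lysed horse blood, 5% CO2, 35 °C, 24 h. Compounds from 5 mg/mL DMSO stocks diluted in water plus double-strength broth; final 0.25–128 μg/mL. […] Triplicate; modal MIC read visually as lowest growth-inhibiting concentration.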

Data set [11] relates to Staphylococcus aureus. Kind of data set: Antimicrobial activity against Staphylococcus aureus ATCC 29213 incubated for 24 hrs by CLSI method. The format is functional. To be noted: ATCC 29213, 24 h. In a few lines: as §1
Data set [12] deals with Staphylococcus aureus. Kind of data set: Antibacterial activity against methicillin-resistant Staphylococcus aureus NCTC 10442 incubated for 24 hrs by CLSI method. The format is functional. The following applies: NCTC 10442, 24 h. In a few lines:
as §1

The test system of data set [13] is Enterococcus faecalis. Kind of data set: Antibacterial activity against Enterococcus faecalis ATCC 29212 incubated for 24 hrs by CLSI method. The format is functional. To be noted: ATCC 29212, 24 h.
In data set [14] the test system is Acinetobacter baumannii. Kind of data set: Antimicrobial activity against Acinetobacter baumannii ATCC 19606 incubated for 18 hrs by CLSI method. The format is functional. The following applies: ATCC 19606 = CIP 70.34 = JCM 6841, 18 h. In a few lines: as §4
Data set [15] is described as follows: Cytotoxicity against human HEK293 cells assessed as reduction in cell growth incubated for 20 hrs by resazurin dye-based fluorometric assay. Put shortly: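 HEK293 cells, 5000 per well in DMEM + 10% FBS, exposed to compounds (top 32 μg/mL, 1:2 serial dilution ×8, ≤0.5% DMSO, duplicate) for 20 h at 37 °C, 5% CO2. Resazurin added (2.3 μg/mL final), 3 h further; fluorescence ex 560/em 590 nm. CC50 from sigmoidal dose-response fit against log concentration; tamoxifen standard.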

The test system of data set [16] is Staphylococcus aureus. Briefly: Antimicrobial activity against methicillin-resistant Staphylococcus aureus ATCC 43300 incubated for 18 hrs by CLSI method. To be noted: ATCC 43300, 18 h. The format is functional.
Data set [17] deals with Staphylococcus aureus. Briefly: Antimicrobial activity against methicillin-resistant Staphylococcus aureus clinical isolate incubated for 18 hrs by CLSI method. The format is functional.
The subject of data set [18] is Staphylococcus aureus. Briefly: Antimicrobial activity against glycopeptide intermediate susceptible Staphylococcus aureus NRS17 incubated for 18 hrs by CLSI method. The format is functional. To be noted: NRS17, 18 h.
For data set [19], the system named is Staphylococcus aureus. Briefly: Antimicrobial activity against glycopeptide intermediate susceptible/methicillin-resistant Staphylococcus aureus NRS1 incubated for 18 hrs by CLSI method. The format is functional. The following applies: NRS1, 18 h.
In data set [20] the test system is Staphylococcus aureus. Briefly: Antimicrobial activity against methicillin-resistant Staphylococcus aureus clinical isolate with reduced daptomycin susceptibility incubated for 18 hrs by CLSI method. The format is functional.
The test system of data set [21] is Staphylococcus aureus. Kind of data set: Antimicrobial activity against vancomycin resistant Staphylococcus aureus NARSA VRS10 incubated for 18 hrs by CLSI method. Format: functional. To be noted: NARSA VRS10, 18 h.
Data set [22] deals with Streptococcus pneumoniae. Briefly: Antibacterial activity against MDR Streptococcus pneumoniae ATCC 700677 incubated for 18 hrs by CLSI method. Format: functional. The following applies: ATCC 700677, 18 h.
Data set [23] concerns Enterococcus faecalis. Kind of data set: Antimicrobial activity against vancomycin-resistant Enterococcus faecalis clinical isolate incubated for 18 hrs by CLSI method. Format: functional.
Data set [24] can be described thus: Haemolytic activity in sheep erythrocytes at 5 ug/ml incubated for 2 hrs under shaking condition relative to control. The format is ADME, cell-based, Ovis aries, Erythrocyte. To be noted: read-out: Activity. In a few lines:
as §2

The test system of data set [25] is Staphylococcus aureus. Briefly: Bactericidal activity against exponential phase of Staphylococcus aureus ATCC 29213 assessed as reduction in bacterial count at 64 ug/ml measured at <= 30 mins by time-kill kinetics assay relative to control. The format is functional.
Data set [26] deals with Escherichia coli. Briefly: Bactericidal activity against exponential phase of Escherichia coli NCTC 10418 assessed as reduction in bacterial count at 64 ug/ml measured at <= 120 mins by time-kill kinetics assay relative to control. The format is functional.
The subject of data set [27] is Staphylococcus aureus. Kind of data set: Induction of cytoplasmic membrane depolarization in Staphylococcus aureus ATCC 29213 at 32 ug/ml incubated for 30 mins by diSC35 staining based fluorescence assay relative to control. Format: functional. In a few lines: (§5)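 Mid-log cells (1.5 McFarland) loaded with 4 µM diSC3(5) in the dark at room temperature: S. aureus in PBS 30 min; E. coli in 5 mM HEPES/20 mM glucose pH 7.2 for 60 min, then 100 mM KCl and 0.5 mM EDTA. Baseline fluorescence (ex 620/em 670 nm) ~8 min, then compound added (final 32 µg/mL S. aureus, 64 µg/mL E. coli), tracked ~30 min.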

The subject of data set [28] is Escherichia coli. Briefly: Induction of cytoplasmic membrane depolarization in Escherichia coli NCTC 10418 at 64 ug/ml incubated for 30 mins by diSC35 staining based fluorescence assay relative to control. Format: functional. Put shortly: as §5
In data set [29] the test system is Staphylococcus aureus. Briefly: Induction of plasma membrane permeabilization in Staphylococcus aureus ATCC 29213 at 32 ug/ml measured for 30 mins by propidium iodide staining based fluorescence assay relative to control. The format is functional. Put shortly: (§6)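 Mid-log cells (1.5 McFarland) with 4 µM propidium iodide, dark, room temperature: S. aureus in PBS 30 min; E. coli in 5 mM HEPES/20 mM glucose pH 7.2 for 60 min, then 100 mM KCl and 0.5 mM EDTA. Fluorescence (ex 544/em 615 nm) read ~8 min baseline, then ~30 min after compound at 32 µg/mL final.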

Data set [30] relates to Escherichia coli. Kind of data set: Induction of plasma membrane permeabilization in Escherichia coli NCTC 10418 at 32 ug/ml measured for 30 mins by propidium iodide staining based fluorescence assay relative to control. The format is functional. Put shortly:
as §6

For data set [31], the system named is Staphylococcus aureus. Briefly: Bactericidal activity against exponential phase of Staphylococcus aureus ATCC 29213 assessed as reduction in bacterial count at 64 ug/ml measured at 2 hrs by time-kill kinetics assay. The format is functional.

Where only a bound is given, the exact number is not on record here.

Take `CC(C)CCOc1ccc2ccccc2c1-c1c(OCC(=O)N[C@H](CCCCN)C(=O)N[C@H](CCCNC(=N)N)Cn2cc(CC3CCCCC3)nn2)ccc2ccccc12.Cl.Cl`: the MIC with Staphylococcus aureus [1] turned out to be 2 µg/mL; with Enterococcus faecalis [2] it was 4 µg/mL; against Clostridioides difficile [3] it was 4 µg/mL; in the data set with Acinetobacter baumannii [4], 4 µg/mL. Moreover, the hemolysis at 2 h, 50 ug/ml in [5] worked out at 78%.

Regarding `CC(C)CCOc1ccc2ccccc2c1-c1c(OCc2cn(C[C@@H](CCCCN)NC(=O)[C@@H](CCCNC(=N)N)NC(=O)CCc3ccccc3)nn2)ccc2ccccc12.Cl.Cl`, the MIC amounted to 32 µg/mL in the data set with Clostridioides difficile [6]; 8 µg/mL against Escherichia coli [7]; 32 µg/mL in the data set with Klebsiella pneumoniae; 16 µg/mL in the data set with Clostridioides difficile [8]; 16 µg/mL in the data set with Pseudomonas aeruginosa; 2 µg/mL in the data set with Staphylococcus aureus [9]. The MIC is 4 µg/mL against Streptococcus pneumoniae [10]; 4 µg/mL with Staphylococcus aureus [11]; 4 µg/mL in the data set on Staphylococcus aureus [12]; 4 µg/mL in the data set with Enterococcus faecalis [13]; 32 µg/mL with Acinetobacter baumannii [14]; 1 to 2 µg/mL against Staphylococcus aureus [16]. The MIC in the data set with Staphylococcus aureus [17] is 4 µg/mL; against Staphylococcus aureus [18] it was 2 µg/mL; in the data set on Staphylococcus aureus [19] it was 2 to 4 µg/mL; with Staphylococcus aureus [20] it was 2 to 4 µg/mL; in the data set on Staphylococcus aureus [21], 2 µg/mL; against Streptococcus pneumoniae [22] it was 1 to 2 µg/mL. Besides, in the data set on Enterococcus faecalis [23], the lowest concentration to inhibit growth (MIC) was 2 µg/mL. Also, in [5], the hemolysis at 2 h, 50 ug/ml turned out to be 94.2%. Further, the CC50 at 20 h in [15] was 27.4 µg/mL. The hemolysis at 2 h, 5 ug/ml in data set [24] is 1.1%. In addition, the Activity entry was “>=3 log10CFU/ml” with Staphylococcus aureus [25]; “>=3 log10CFU/ml” with Escherichia coli [26]; 120 - 180% with Staphylococcus aureus [27]; 460 - 900% with Escherichia coli [28]; 600% with Staphylococcus aureus [29]; 25 - 40% with Escherichia coli [30]. The Activity in the data set on Staphylococcus aureus [31] is less than 1000 CFU/mL.
